What was measured:
Assay type in all cases: functional, cell-based
[1] = test system: A-431; experiment: In vitro cytotoxicity of compound against human A431 (epidermoid) cancer cell line after 72 hr of drug exposure; details: A-431, 72 h
How it was run: (§1)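 Cytotoxicity was measured as an IC50 on a panel of human cancer lines: A431 (epidermoid), A549 (non-small-cell lung), MCF7 (breast) and MCF7-MDR (breast). The parent, unmodified taxoids were tested on the same lines.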

[2] = test system: A549; experiment: In vitro cytotoxicity of compound against human A549 (non small cell lung) cancer cell line after 72 hr of drug exposure; details: A549, 72 h; how it was run: as §1
[3] = test system: NCI/ADR-RES; experiment: In vitro cytotoxicity of compound against human MCF-7-MDR (breast) cancer cell line after 72 hr of drug exposure; how it was run: as §1

Structure (SMILES)	IC50 [1]	IC50 [2]	IC50 [3]
CSSc1cccc(C(=O)O[C@H]2[C@@H]3[C@]4(OC(C)=O)CO[C@@H]4C[C@H](O)[C@@]3(C)C(=O)[C@H](OC(C)=O)C3=C(C)[C@@H](OC(=O)[C@H](O)[C@H](C=C(C)C)NC(=O)OC(C)(C)C)C[C@]2(O)C3(C)C)c1	> 3 nM	> 3 nM	–
CCC(=O)O[C@H]1C(=O)[C@@]2(C)[C@H]([C@H](OC(=O)c3ccccc3)[C@]3(O)C[C@H](OC(=O)[C@H](O)[C@H](C=C(C)C)NC(=O)OC(C)(C)C)C(C)=C1C3(C)C)[C@]1(OC(C)=O)CO[C@@H]1C[C@@H]2O	0.09 nM	0.1 nM	2.2 nM
CSSCCC(=O)O[C@H]1C(=O)[C@@]2(C)[C@H]([C@H](OC(=O)c3ccccc3)[C@]3(O)C[C@H](OC(=O)[C@H](O)[C@H](C=C(C)C)NC(=O)OC(C)(C)C)C(C)=C1C3(C)C)[C@]1(OC(C)=O)CO[C@@H]1C[C@@H]2O	0.5 nM	0.8 nM	–
CCC(=O)O[C@H]1C(=O)[C@@]2(C)[C@H]([C@H](OC(=O)c3ccccc3)[C@]3(O)C[C@H](OC(=O)[C@H](OC(=O)CCSSC)[C@H](C=C(C)C)NC(=O)OC(C)(C)C)C(C)=C1C3(C)C)[C@]1(OC(C)=O)CO[C@@H]1C[C@@H]2O	> 3 nM	0.9 nM	–
CC(=O)O[C@H]1C(=O)[C@@]2(C)[C@H]([C@H](OC(=O)c3ccccc3)[C@]3(O)C[C@H](OC(=O)[C@H](O)[C@@H](NC(=O)c4ccccc4)c4ccccc4)C(C)=C1C3(C)C)[C@]1(OC(C)=O)CO[C@@H]1C[C@@H]2O [PACLITAXEL]	–	–	299 nM
CSSCCC(=O)O[C@H]1C[C@H]2OC[C@@]2(OC(C)=O)[C@H]2[C@H](OC(=O)c3ccccc3)[C@]3(O)C[C@H](OC(=O)[C@H](O)[C@H](C=C(C)C)NC(=O)OC(C)(C)C)C(C)=C([C@@H](OC(=O)N4CCOCC4)C(=O)[C@]12C)C3(C)C	> 3 nM	–	–
CCC(=O)O[C@H]1C(=O)[C@]2(C)[C@@H](OC(=O)CCSSC)C[C@H]3OC[C@@]3(OC(C)=O)[C@H]2[C@H](OC(=O)c2ccccc2)[C@]2(O)C[C@H](OC(=O)[C@H](O)[C@H](C=C(C)C)NC(=O)OC(C)(C)C)C(C)=C1C2(C)C	2 nM	–	–
CSSCC(=O)O[C@H]1C(=O)[C@@]2(C)[C@H]([C@H](OC(=O)c3ccccc3)[C@]3(O)C[C@H](OC(=O)[C@H](O)[C@H](C=C(C)C)NC(=O)OC(C)(C)C)C(C)=C1C3(C)C)[C@]1(OC(C)=O)CO[C@@H]1C[C@@H]2O	0.7 nM	0.8 nM	–
CSSc1cccc(C(=O)O[C@H]2C(=O)[C@@]3(C)[C@H]([C@H](OC(=O)c4ccccc4)[C@]4(O)C[C@H](OC(=O)[C@H](O)[C@H](C=C(C)C)NC(=O)OC(C)(C)C)C(C)=C2C4(C)C)[C@]2(OC(C)=O)CO[C@@H]2C[C@@H]3O)c1	> 3 nM	> 3 nM	–

— ChEMBL document CHEMBL1135685, “Tumor-specific novel taxoid-monoclonal antibody conjugates” (J Med Chem, 2002)
